The list is not random: actives were taken first. Their share in the collection is about 1.3%.
NSD2 inh = NSD2 histone methyltransferase inhibitors, primary screen, biochemical, AlphaScreen, single concentration, set 2. AID 743445, 2014. hit rate 0.54% among 310,000. inhibition, % at 12.5 µM. NSD2 peptide methylation, 120 min; in the data active = inhibition above about 50%
Target sequence (O96028 whole entry, looked up): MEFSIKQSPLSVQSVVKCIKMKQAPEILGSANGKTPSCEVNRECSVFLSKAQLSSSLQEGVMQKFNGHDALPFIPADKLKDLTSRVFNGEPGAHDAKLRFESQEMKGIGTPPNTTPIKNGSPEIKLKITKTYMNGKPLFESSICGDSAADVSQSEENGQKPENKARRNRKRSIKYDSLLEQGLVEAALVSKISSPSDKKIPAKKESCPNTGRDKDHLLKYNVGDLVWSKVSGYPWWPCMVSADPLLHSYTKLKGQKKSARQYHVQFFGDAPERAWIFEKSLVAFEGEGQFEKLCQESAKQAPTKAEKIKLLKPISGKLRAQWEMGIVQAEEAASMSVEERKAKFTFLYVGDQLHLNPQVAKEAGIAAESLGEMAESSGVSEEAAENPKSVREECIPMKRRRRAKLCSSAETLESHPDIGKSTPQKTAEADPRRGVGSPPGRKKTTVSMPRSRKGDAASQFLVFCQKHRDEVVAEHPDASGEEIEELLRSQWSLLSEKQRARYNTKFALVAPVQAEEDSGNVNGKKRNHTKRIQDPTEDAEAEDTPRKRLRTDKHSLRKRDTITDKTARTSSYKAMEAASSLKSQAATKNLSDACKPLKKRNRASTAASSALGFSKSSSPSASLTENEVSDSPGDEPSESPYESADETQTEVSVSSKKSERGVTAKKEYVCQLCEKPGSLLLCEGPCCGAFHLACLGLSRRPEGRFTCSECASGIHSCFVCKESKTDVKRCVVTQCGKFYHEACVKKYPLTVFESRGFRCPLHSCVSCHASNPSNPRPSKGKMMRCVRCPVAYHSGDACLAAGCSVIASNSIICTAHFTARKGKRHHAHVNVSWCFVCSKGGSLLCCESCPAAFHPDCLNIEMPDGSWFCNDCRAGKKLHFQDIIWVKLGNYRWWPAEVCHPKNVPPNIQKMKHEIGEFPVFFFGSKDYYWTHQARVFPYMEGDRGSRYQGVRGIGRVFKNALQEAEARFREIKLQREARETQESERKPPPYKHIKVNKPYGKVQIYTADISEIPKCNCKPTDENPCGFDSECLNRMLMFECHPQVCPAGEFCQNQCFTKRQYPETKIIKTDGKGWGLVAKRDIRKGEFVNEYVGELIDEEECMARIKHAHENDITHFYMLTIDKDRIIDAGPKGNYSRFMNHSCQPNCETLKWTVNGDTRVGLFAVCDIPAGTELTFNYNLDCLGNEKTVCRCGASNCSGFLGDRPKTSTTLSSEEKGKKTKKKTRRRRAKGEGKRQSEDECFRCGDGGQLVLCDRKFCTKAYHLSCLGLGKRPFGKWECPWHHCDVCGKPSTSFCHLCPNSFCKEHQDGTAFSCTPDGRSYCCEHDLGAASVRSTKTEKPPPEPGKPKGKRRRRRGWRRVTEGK
TDP2 absorb = human TDP2 enzyme inhibitors, primary screen, biochemical, epi absorbance, recombinant enzyme | T5PNP hydrolysis, p-nitrophenol absorbance 415 nm | inhibition, % at 12.8 µM | hit rate 0.34% among 370,000 | AID 720702, 2013;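 active = inhibition above the mean of all tested compounds plus 3 SD, set per campaign, cut at about 25% in these data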;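 also: 0% = DMSO with enzyme and 100% = buffer with substrate but no TDP2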
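Evaluation: % inhibition relative to enzyme-containing and enzyme-free wells. Material: recombinant human TDP2. Benchmarks: enzyme-free and DMSO wells. Timing: enzyme reaction with compound for 2 h at 37 °C. Compound dosing: 12.8 µM only. Measured by: p-Nitrophenol epi absorbance. Reagent: T5PNP substrate at 5 mM, a TopII-DNA adduct mimic. Replication: single well per compound.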
UCH37 inh = inhibitors of human UCH37 deubiquitinase, primary screen, biochemical, Ub-AMC cleavage, fluorescence | purified proteasome/UCH37 | inhibition, % (no concentration beside the values) | AID 588478, 2011 | hit rate 0.33% among 330,000;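 active = mean inhibition over replicate wells above about 20%, limit read from the data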;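 also: 0% = compound-free wells with enzyme and 100% = wells lacking proteasome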
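system = Proteasome-associated human UCH37 deubiquitinase | amount = 0.15 nM proteasome as dispensed | medium = pH 7.4 Tris-HCl (50 mM) with ovalbumin, ATP-MgCl2, DTT | incubation = 30 min preincubation with enzyme, 25 min cleavage at room temperature | detection = AMC fluorescence 355/460 nm | read-out basis = percent inhibition | controls = no-proteasome and no-compound wells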
LEDGF integ inh = blockers of LEDGF/p75-dependent integrase strand transfer – biochemical, TR-FRET, high throughput, primary screen | HIV-1 integrase (with human LEDGF/p75) | TR-FRET IN-LEDGF/p75 DNA integration, Eu/Cy5 | hit rate 0.64% among 370,000 | inhibition, % at 3.7 µM | AID 743269, 2014;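 active = inhibition above the screen-wide mean plus 3 SD, cut at about 13% in these data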;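 also: signal is the Cy5 over europium emission ratio at 671 and 618 nm; 0% = plate median of compound wells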
Casp6 inh = human caspase-6 inhibitors, primary screen, biochemical, VEID-R110 fluorescence, single point, set 2; P55212; purified caspase-6, Z-VEID-R110 cleavage fluorescence; inhibition, % at 12.5 µM; hit rate 0.53% among 350,000; AID 686996, 2013;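 active = mean inhibition across replicates at least about 35%, with every replicate also reaching that limit, limit read from the data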;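 also: 0% = median of neutral control wells and 100% = no fluorescence left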
TDP2 inh conf = human TDP2 enzyme inhibitors, retest, confirmation, biochemical, epi absorbance, recombinant enzyme | shares compounds with TDP2 absorb | absorbance read-out | inhibition, % at 12.8 µM | hit rate 22% among 1,100; in the data active = inhibition above about 25%;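 also: 0% = vehicle with enzyme and 100% = no enzyme buffer only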
Starred values were filed as active, the others as inactive; i = inactive; . = no result given.

SMILES	NSD2 inh	TDP2 absorb	UCH37 inh	LEDGF integ inh	Casp6 inh	TDP2 inh conf
COc1ccc(NS(=O)(=O)c2cc(NC(=O)c3ccccc3)ccc2N2CCOCC2)cc1	-4	-13	6	-8	1	.
Brc1cccc(OCCCNC2CCCC2)c1	30	26*	5	2	-3	-7
CCOC(=O)C1CCN(C(=O)c2cccc(NS(=O)(=O)c3ccc(Br)cc3)c2)CC1	-2	3	0	1	-2	.
Cc1ccc(CNC(=O)CN(C(=O)C2(C)CC(=O)N=C3C=CC=CN32)c2cc(C)ccc2C)cc1 (configuration not stated)	0	26*	-473	0	-2	6
Cc1ccc(S(=O)(=O)N2CCOCC2)cc1NC(=O)CSc1nccn1C	-4	-11	2	0	.	.
COc1ccccc1-n1ccnc(SCC(=O)NCc2ccccc2Cl)c1=O	0	29*	.	0	1	4
NC(=O)NN=Cc1cn(-c2ccccc2)nc1-c1ccccc1	.	.	2	.	.	.
CCc1ccc(NC(=O)Nc2cc(C(=O)NCC3CCCO3)ccc2N2CC3CC(C2)c2cccc(=O)n2C3)cc1 (configuration not stated)	2	25*	3	3	-3	2
CCCCNc1nnc(Cc2ccc(Cl)cc2)c(=O)[nH]1	-1	28*	5	1	-3	0
N#CC1=C2SCN(Cc3ccco3)CN2C(=O)CC1c1ccccc1F (configuration not stated)	5	.	6	.	.	.
CC(=NNc1nc(C)cc(-c2ccccc2)n1)c1ccc(F)cc1	.	.	3	.	.	.
COc1cc(Br)c(C2C(C#N)=C(N)Oc3n[nH]c(-c4cccnc4)c32)cc1OC (configuration not stated)	1	43*	6	7	3	16
Cc1c(C=NNC(=O)c2c[nH]c3ccccc23)cnn1C	.	.	3	.	.	.
COc1cccc(-c2c(C(=O)NN=C(C)c3ccncc3)nnn2-c2nonc2N)c1	.	.	2	.	.	.
CC(O)CNCCCOc1cccc(Oc2ccccc2)c1 (configuration not stated)	3	7	8	6	0	.
CC(=O)ON=C(C)c1ncc(C(F)(F)F)cc1N1CCOCC1	.	.	-10	.	.	.
CCCCn1c(N)c(N(CC(C)C)C(=O)CC(NC(=O)c2ccccc2Cl)c2ccccc2)c(=O)[nH]c1=O (configuration not stated)	-1	-4	.	2	-1	.
COCC(=O)N/N=C/c1c(C)[nH]n(-c2ccccc2)c1=O	3	32*	.	4	0	2
COC(=O)C1=C(N)OC2=C(C(=O)CCC2)C1c1ccc2c(c1)OCO2 (configuration not stated)	-1	12	6	6	0	.
CCNC(=S)NNC(=O)c1ccc(OC)cc1	0	65*	2	-2	0	3
N#CCC(=O)NN=Cc1cc(Br)ccc1OC/C=C/c1ccccc1	.	.	4	.	.	.
COCCOC(=O)C1=C(C)NC2(O)c3ccccc3C(=O)C12O (configuration not stated)	14	46*	14	-15	.	8
CC1=NN(CCC#N)C(=O)/C1=C/c1ccc(N(C)C)cc1	9	42*	12	-3	-3	-4
O=C(NCc1ccc2c(c1)OCO2)C(=O)NCC1OCCN1S(=O)(=O)c1ccc(Cl)cc1 (configuration not stated)	-1	37*	0	-1	0	1
CCOC(=O)C1CCN(C2=C(NS(=O)(=O)c3ccc(Br)cc3)C(=O)c3ccccc3C2=O)CC1	.	30*	23*	3	9	11
SMILES	NSD2 inh	TDP2 absorb	UCH37 inh	LEDGF integ inh	Casp6 inh	TDP2 inh conf
CC1(C)c2cc(O)ccc2OC1N1CCOCC1 (configuration not stated)	-3	25*	2	1	6	12
O=C(O)c1ccc(NS(=O)(=O)c2cc(Cl)ccc2Cl)cc1O	3	29*	0	2	9	9
CC(=NNC(=S)NC(C)C)c1ccccc1	.	.	4	.	.	.
Oc1cncc(Cc2ccccc2)c1	0	25*	5	-1	1	-13
O=C(Nc1c(-c2ccccc2)[nH][nH]c1=O)c1cccs1	.	42*	.	12	4	15
CCCOc1ccc(N2C(=O)CC(N(CCCO)C(=O)CC)C2=O)cc1 (configuration not stated)	0	1	4	1	2	.
COc1ccc(C(=O)NNC(=O)CSc2nc3c(c(=O)n(C)c(=O)n3C)n2C)cc1	0	25*	1	-1	-1	7
CC1=CC(C)[C@@H]2COC(c3ccc(O)cc3)C1C2C (some centres not stated)	.	.	2	.	.	.
COc1cc(C(CC(=O)Nc2ncccc2C)N2Cc3ccccc3C2=O)cc(OC)c1OC (configuration not stated)	1	26*	-2	1	0	-3
CC(C)CC(=O)Nc1ncc([N+](=O)[O-])s1	4	-4	9	-4	20	.
COc1ccccc1N(CC(=O)NC1CCCCC1)S(=O)(=O)c1cccs1	1	-7	1	5	1	.
Cc1nn(-c2ccccc2)c(Cl)c1C=NNC(=O)c1cnccn1	.	.	-9	.	.	.
Cc1ccc(S(=O)(=O)N(C)C[C@@H]2Oc3cc(C#Cc4ccccc4)ccc3S(=O)(=O)N([C@H](C)CO)C[C@@H]2C)cc1	.	.	.	.	1	.
Cc1cc(C)c(NC(=O)CSc2nnc(CN3CCOCC3)n2C)c(C)c1	1	26*	5	-1	2	9
OC(Cc1cccnc1)(c1ccccc1)c1ccccc1	-2	10	0	-1	0	.
COc1cc2c(=O)n(CCC(=O)NCC3CCCO3)c(=O)n(CC(=O)Nc3ccc(F)cc3)c2cc1OC (configuration not stated)	-5	24*	-13	2	1	-7
Cc1ccc(NC(=O)CC2SC3=NCCN3C2=O)cc1 (configuration not stated)	-4	7	4	2	.	.
O=c1ccc2ccc(O)cc2o1	.	-8	-480	-4	0	.
Cc1ccc(C(=O)CSc2nnc(-c3ccco3)n2C)cc1	0	7	-2	-2	2	.
CN(C)C(=O)c1cccc(-c2cnc3c(NC=O)cc(-c4ccccc4N(C)C)cn23)c1	-3	29*	.	5	2	17
CCCc1nnc(NC(=O)CCC(=O)N2CCCCC2)s1	-4	26*	4	-2	5	-6
CC(=NNC(N)=O)c1cccc(Cl)c1	.	.	0	.	.	.
